Reference: ChEMBL document CHEMBL1123192 (J Med Chem, 1986)

Experiments:
Rattus norvegicus [1] = assay: Maximal change in heart rate (HR) measured as pretreatment value at dose of 25 mg/kg in SHR; assay type: functional
How it was run: (§1)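 Spontaneously hypertensive rats; test agent dissolved or dispersed in 0.5% methylcellulose and given by gastric gavage at 5 mL/kg after a 1-h equilibration. Doses ranged from 1 to 100 mg/kg, with 4–8 animals per dose. MABP and HR were monitored for 4 h. Pretreatment values and maximal % change were recorded, and maximal changes were compared with vehicle by Dunnett's t test.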

Rattus norvegicus [2] = assay: Maximal change in mean arterial blood pressure (MABP) measured as % change from pretreatment value at dose of 5 mg/kg in SHR; assay type: functional; how it was run: as §1
Rattus norvegicus [3] = assay: Maximal change in mean arterial blood pressure (MABP) measured as pretreatment value at dose of 25 mg/kg in SHR; assay type: functional; how it was run: as §1
Rattus norvegicus [4] = assay: Maximal change in heart rate (HR) measured as % change from pretreatment value at dose of 2.5 mg/kg; assay type: functional; how it was run: as §1
[5] = molecular target: Beta-1 adrenergic receptor (Cavia porcellus, UniProt B0FL73); assay: The compound was evaluated for the antagonistic activity against beta-1 adrenergic receptor; assay type: functional; conditions: read-out: pA2 (converted)
Sequence of Beta-1 adrenergic receptor (B0FL73 whole entry): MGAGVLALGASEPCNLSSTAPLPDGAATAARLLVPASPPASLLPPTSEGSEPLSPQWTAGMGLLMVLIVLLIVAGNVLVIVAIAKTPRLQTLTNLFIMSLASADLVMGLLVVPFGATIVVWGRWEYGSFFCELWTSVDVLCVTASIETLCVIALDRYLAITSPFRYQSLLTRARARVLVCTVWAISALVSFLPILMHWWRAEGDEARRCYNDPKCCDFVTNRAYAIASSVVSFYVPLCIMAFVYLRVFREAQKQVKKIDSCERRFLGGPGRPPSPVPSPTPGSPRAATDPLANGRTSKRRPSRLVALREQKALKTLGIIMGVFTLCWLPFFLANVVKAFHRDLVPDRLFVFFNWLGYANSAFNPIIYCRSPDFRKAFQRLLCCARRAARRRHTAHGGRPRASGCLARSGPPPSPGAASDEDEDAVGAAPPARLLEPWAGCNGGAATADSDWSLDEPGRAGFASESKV
How it was run: (§2)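 Isolated tissue suited to each receptor test, held in 10-mL organ baths of Krebs-Henseleit solution at 37 °C and gassed with 95% O2/5% CO2. Antagonism was judged by how several concentrations of test agent altered a cumulative concentration-response curve to a receptor-specific agonist.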

Rattus norvegicus [6] = assay: Maximal change in mean arterial blood pressure (MABP) measured as % change from pretreatment value at dose of 25 mg/kg in SHR; assay type: functional; how it was run: as §1
Rattus norvegicus [7] = assay: Maximal change in mean arterial blood pressure (MABP) measured as % change from pretreatment value at dose of 10 mg/kg in SHR; assay type: functional; how it was run: as §1
Rattus norvegicus [8] = assay: Maximal change in mean arterial blood pressure (MABP) measured as pretreatment value at dose of 1 mg/kg in SHR; assay type: functional; how it was run: as §1
Rattus norvegicus [9] = assay: Maximal change in heart rate (HR) measured as pretreatment value at dose of 5 mg/kg in SHR; assay type: functional; how it was run: as §1
Rattus norvegicus [10] = assay: Maximal change in heart rate (HR) measured as % change from pretreatment value at dose of 10 mg/kg in SHR; assay type: functional; how it was run: as §1
[11] = molecular target: Beta-2 adrenergic receptor (Cavia porcellus, UniProt Q8K4Z4); assay: The compound was evaluated for the antagonistic activity against beta-2 adrenergic receptor.; assay type: functional; conditions: read-out: pA2 (converted); how it was run: as §2
Sequence of Beta-2 adrenergic receptor (Q8K4Z4 whole entry): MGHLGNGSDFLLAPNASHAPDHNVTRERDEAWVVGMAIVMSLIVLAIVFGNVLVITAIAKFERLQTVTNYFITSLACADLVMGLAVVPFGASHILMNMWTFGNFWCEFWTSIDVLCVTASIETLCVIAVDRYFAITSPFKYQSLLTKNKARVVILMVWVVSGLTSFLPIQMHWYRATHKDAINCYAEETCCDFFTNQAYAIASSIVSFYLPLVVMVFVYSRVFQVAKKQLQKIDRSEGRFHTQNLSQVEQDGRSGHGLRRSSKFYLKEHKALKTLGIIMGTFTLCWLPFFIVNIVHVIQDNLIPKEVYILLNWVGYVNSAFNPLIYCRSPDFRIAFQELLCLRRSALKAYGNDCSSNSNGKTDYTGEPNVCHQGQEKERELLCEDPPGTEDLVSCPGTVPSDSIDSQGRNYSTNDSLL

Cavia porcellus = species on record: Cavia porcellus; assay: Beta-2-adrenoceptor ISA (intrinsic sympathomimetic activity)was measured as relaxant effect against a PGF2-alpha contracted guinea pig trachea at 3x10E -7 M; assay type: functional
Rattus norvegicus [12] = assay: Maximal change in heart rate (HR) measured as pretreatment value at dose of 2.5 mg/kg in SHR; assay type: functional; how it was run: as §1
Rattus norvegicus [13] = assay: Maximal change in mean arterial blood pressure (MABP) measured as % change from pretreatment value at dose of 1 mg/kg in SHR; assay type: functional; how it was run: as §1
Rattus norvegicus [14] = assay: Maximal change in mean arterial blood pressure (MABP) measured as pretreatment value at dose of 5 mg/kg in SHR; assay type: functional; how it was run: as §1
Rattus norvegicus [15] = assay: Maximal change in heart rate (HR) measured as % change from pretreatment value at dose of 25 mg/kg; assay type: functional; how it was run: as §1
Rattus norvegicus [16] = assay: Maximal change in heart rate (HR) measured as pretreatment value at dose of 100 mg/kg in SHR; assay type: functional; how it was run: as §1
Rattus norvegicus [17] = assay: Maximal change in heart rate (HR) measured as % change from pretreatment value at dose of 100 mg/kg in SHR; assay type: functional; how it was run: as §1
Rattus norvegicus [18] = assay: Maximal change in mean arterial blood pressure (MABP) measured as pretreatment value at dose of 100 mg/kg in SHR; assay type: functional; how it was run: as §1
[19] = molecular target: T1, Adrenergic receptor alpha-2 (Rattus norvegicus, UniProt P22086+P19328+P22909); assay: The compound was evaluated for the antagonistic activity against alpha-2 adrenergic receptor.; assay type: functional
T1 sequence (P22086 whole entry): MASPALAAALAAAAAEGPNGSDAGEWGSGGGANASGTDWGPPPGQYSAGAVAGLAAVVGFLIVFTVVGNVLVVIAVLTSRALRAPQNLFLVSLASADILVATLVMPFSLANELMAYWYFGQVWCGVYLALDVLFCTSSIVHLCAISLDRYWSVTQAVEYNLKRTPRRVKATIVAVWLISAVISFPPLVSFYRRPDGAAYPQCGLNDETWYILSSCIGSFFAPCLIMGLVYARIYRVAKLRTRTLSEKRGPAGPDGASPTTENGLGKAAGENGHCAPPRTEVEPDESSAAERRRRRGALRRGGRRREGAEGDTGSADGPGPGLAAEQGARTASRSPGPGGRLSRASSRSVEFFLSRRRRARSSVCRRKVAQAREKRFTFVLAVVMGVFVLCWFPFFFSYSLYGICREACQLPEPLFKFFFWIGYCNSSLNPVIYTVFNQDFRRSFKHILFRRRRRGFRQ
T1 sequence (P19328 whole entry): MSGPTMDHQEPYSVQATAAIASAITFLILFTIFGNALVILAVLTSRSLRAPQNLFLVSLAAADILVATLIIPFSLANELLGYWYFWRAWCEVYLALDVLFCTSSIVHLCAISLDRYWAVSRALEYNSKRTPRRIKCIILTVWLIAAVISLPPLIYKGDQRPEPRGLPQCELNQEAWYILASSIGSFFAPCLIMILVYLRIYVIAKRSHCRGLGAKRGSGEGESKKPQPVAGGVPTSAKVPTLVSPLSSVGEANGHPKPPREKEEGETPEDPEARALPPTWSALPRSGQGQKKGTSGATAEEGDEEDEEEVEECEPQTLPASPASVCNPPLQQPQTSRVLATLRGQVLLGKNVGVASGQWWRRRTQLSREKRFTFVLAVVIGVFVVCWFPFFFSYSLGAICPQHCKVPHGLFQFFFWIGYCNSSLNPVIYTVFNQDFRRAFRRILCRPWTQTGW
T1 sequence (P22909 whole entry): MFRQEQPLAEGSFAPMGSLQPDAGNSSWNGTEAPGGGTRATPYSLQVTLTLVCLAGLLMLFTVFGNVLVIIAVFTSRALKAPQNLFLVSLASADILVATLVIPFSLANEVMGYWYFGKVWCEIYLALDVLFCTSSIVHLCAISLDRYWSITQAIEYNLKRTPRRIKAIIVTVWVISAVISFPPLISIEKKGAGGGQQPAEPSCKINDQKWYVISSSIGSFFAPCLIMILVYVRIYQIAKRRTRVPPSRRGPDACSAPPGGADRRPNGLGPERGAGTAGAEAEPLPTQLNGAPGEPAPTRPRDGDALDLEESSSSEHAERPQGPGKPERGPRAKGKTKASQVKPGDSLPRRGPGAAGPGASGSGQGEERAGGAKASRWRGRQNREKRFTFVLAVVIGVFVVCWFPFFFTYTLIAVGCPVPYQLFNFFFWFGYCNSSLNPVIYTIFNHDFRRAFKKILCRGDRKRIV

Rattus norvegicus [20] = assay: Maximal change in mean arterial blood pressure (MABP) measured as pretreatment value at dose of 10 mg/kg in SHR; assay type: functional; how it was run: as §1
[21] = molecular target: Alpha-1 adrenergic receptor; assay: The compound was evaluated for the antagonistic activity against alpha-1 adrenergic receptor.; conditions: read-out: pA2 (converted)
Rattus norvegicus [22] = assay: Maximal change in heart rate (HR) measured as pretreatment value at dose of 1 mg/kg in SHR; assay type: functional; how it was run: as §1
Rattus norvegicus [23] = assay: Maximal change in mean arterial blood pressure (MABP) measured as pretreatment value at dose of 2.5 mg/kg in SHR; assay type: functional; how it was run: as §1
Rattus norvegicus [24] = assay: Maximal change in heart rate (HR) measured as % change from pretreatment value at dose of 5 mg/kg; assay type: functional; how it was run: as §1
Rattus norvegicus [25] = assay: Maximal change in mean arterial blood pressure (MABP) measured as % change from pretreatment value at dose of 2.5 mg/kg in SHR; assay type: functional; how it was run: as §1
Rattus norvegicus [26] = assay: Maximal change in mean arterial blood pressure (MABP) measured as % change from pretreatment value at dose of 100 mg/kg in SHR; assay type: functional; how it was run: as §1
Rattus norvegicus [27] = assay: Maximal change in heart rate (HR) measured as pretreatment value at dose of 10 mg/kg in SHR; assay type: functional; how it was run: as §1
Rattus norvegicus [28] = assay: Maximal change in heart rate (HR) measured as % change from pretreatment value at dose of 1 mg/kg in SHR; assay type: functional; how it was run: as §1

CC(CCc1ccccc1)NCC(O)c1cc(C(N)=O)c2[nH]ccc2c1 (centres undefined) gave an HR (Rattus norvegicus [1]) of 426 beats min-1, a Change (Rattus norvegicus [2]) of -32% and an MABP (Rattus norvegicus [3]) of 183 mmHg. For the same compound, the Change (Rattus norvegicus [4]) was -10%, the Kb [5] was 39.8 nM and the Change (Rattus norvegicus [6]) was -47%. The Change (Rattus norvegicus [7]) was -40%, the MABP (Rattus norvegicus [8]) was 171 mmHg and the HR (Rattus norvegicus [9]) was 439 beats min-1. The Change (Rattus norvegicus [10]) was -15%, the Kb [11] was 50.1 nM and the Change (Cavia porcellus) was 89%. The HR (Rattus norvegicus [12]) was 419 beats min-1, the Change (Rattus norvegicus [13]) was -9% and the MABP (Rattus norvegicus [14]) was 176 mmHg. The Change (Rattus norvegicus [15]) was -18%, the HR (Rattus norvegicus [16]) was 425 beats min-1 and the Change (Rattus norvegicus [17]) was -26%. The MABP (Rattus norvegicus [18]) was 178 mmHg, the pA2 [19] was 5.4 and the MABP (Rattus norvegicus [20]) was 166 mmHg. The Kb [21] was 251 nM, the HR (Rattus norvegicus [22]) was 442 beats min-1 and the MABP (Rattus norvegicus [23]) was 176 mmHg. For the same compound, the Change (Rattus norvegicus [24]) was -12%, the Change (Rattus norvegicus [25]) was -25% and the Change (Rattus norvegicus [26]) was -45%. The HR (Rattus norvegicus [27]) was 430 beats min-1 and the Change (Rattus norvegicus [28]) was -3%.
